Laboratory results reported in ChEMBL document CHEMBL5674890, “Selective inhibition of CBP/p300 HAT by A-485 results in suppression of lipogenesis and hepatic gluconeogenesis” (Cell Death Dis, 2020).
The source made the active and inactive calls. No cut-off for these calls is given here.

Columns and labels:
[1] = tested on: Mus musculus; assay: Anti-obesity activity in 16 hrs fasted C57BL/6 mouse supplemented with normal chow diet assessed as decrease in blood glucose level at 20 mg/kg/day, ip administered for 1 week measured after 30 mins by intraperitoneal glucose tolerance test; assay type: functional, organism-based; conditions: time 1.0 weeks
Method in brief: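 Male C57BL/6 mice on normal chow, 8 weeks old, given 20 mg·kg−1·day−1 ip daily for 7 days. After 16 h fasting, glucose 2 g/kg body weight ip; blood glucose read during the test. Mean ± SEM, n = 5–9; t test or ANOVA, P < 0.05.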

[2] = tested on: Mus musculus; assay: Anti-obesity activity in C57BL/6 mouse supplemented with high fat diet assessed as decrease in body weight at 20 mg/kg/day, ip administered for 1 week; assay type: functional, organism-based; conditions: time 1.0 weeks
Method in brief: (§1)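 Male C57BL/6 mice fed high-fat diet for 14 weeks from 5 weeks of age, then ip 20 mg·kg−1·day−1 for 7 days. Body weight, EchoMRI lean/fat mass, and random or 16 h-fasted blood glucose recorded, as the line states.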

[3] = tested on: Mus musculus; assay: Anti-obesity activity in C57BL/6 mouse supplemented with high fat diet assessed as decrease in fasting blood glucose at 20 mg/kg/day, ip administered for 1 week; assay type: functional, organism-based; conditions: time 1.0 weeks; method in brief: as §1
[4] = tested on: Mus musculus; assay: Anti-obesity activity in C57BL/6 mouse supplemented with high fat diet assessed as improvement in glucose tolerance at 20 mg/kg/day, ip administered for 1 week measured by intraperitoneal glucose tolerance test; assay type: functional, organism-based; conditions: time 1.0 weeks
Method in brief: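 High-fat diet mice (male C57BL/6, 14 weeks on HFD from 5 weeks of age), ip 20 mg·kg−1·day−1 for 7 days. 16 h fast, then glucose 2 g/kg body weight ip; blood glucose tracked during the test.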

[5] = tested on: Mus musculus; assay: Inhibition of lipogenesis in C57BL/6 mouse supplemented with high-fat diet assessed as decrease in DGAT2 mRNA expression at 20 mg/kg/day, ip administered for 1 week measured by RT-qPCR assay; assay type: functional, organism-based; conditions: time 1.0 weeks
Method in brief: (§2)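 Male C57BL/6 mice were fed high-fat diet for 14 weeks from 5 weeks of age, then injected ip with 20 mg·kg−1·day−1 for 7 days or given vehicle. Epididymal and inguinal WAT were weighed, examined by H&E, and analysed. Transcripts were measured by Trizol/SYBR Green RT-qPCR; proteins by western blot. n = 5–9; mean ± SEM.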

[6] = tested on: Mus musculus; assay: Inhibition of lipogenesis in C57BL/6 mouse supplemented with normal chow diet assessed as decrease in SREBP-1c mRNA expression at 20 mg/kg/day, ip administered for 1 week measured by RT-qPCR assay; assay type: functional, organism-based; conditions: time 1.0 weeks
Method in brief: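 Eight-week-old male C57BL/6 mice on normal chow were given 20 mg·kg−1·day−1 ip daily for 7 days or vehicle. Epididymal WAT was collected. Lipogenic, adipogenic and fatty-acid-oxidation transcripts were quantified by Trizol extraction and SYBR Green RT-qPCR. FAS, ACC, PPARγ and C/EBPα protein were assessed by western blot. n = 5–9; mean ± SEM.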

[7] = tested on: Mus musculus; assay: Inhibition of lipogenesis in C57BL/6 mouse supplemented with high-fat diet assessed as decrease in PPARgamma mRNA expression at 20 mg/kg/day, ip administered for 1 week measured measured by RT-qPCR assay; assay type: functional, organism-based; conditions: time 1.0 weeks; method in brief: as §2
[8] = tested on: Mus musculus; assay: Inhibition of lipogenesis in C57BL/6 mouse supplemented with high-fat diet assessed as decrease in C/EBPalpha mRNA expression at 20 mg/kg/day, ip administered for 1 week measured measured by RT-qPCR assay; assay type: functional, organism-based; conditions: time 1.0 weeks; method in brief: as §2
[9] = tested on: Adipocyte; assay: Inhibition of lipogenesis in mouse adipocytes isolated stromal vascular cells assessed as decrease in ACC mRNA expression measured after 24 hrs by RT-qPCR assay; assay type: functional, cell-based
Method in brief: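 Stromal vascular cells came from collagenase-digested inguinal WAT of C57BL/6 mice and were grown in DMEM/F12 with 10% FBS. At confluence, differentiation used insulin 5 μg/ml, dexamethasone 1 μM and IBMX 0.5 mM for 48 h, then insulin alone for 6 days. Fully differentiated day-8 adipocytes were exposed to A-485 for 24 h. Transcripts were quantified by RT-qPCR.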

[10] = tested on: Adipocyte; assay: Inhibition of lipogenesis in mouse adipocytes isolated stromal vascular cells assessed as decrease in SCD1 mRNA expression measured after 24 hrs by RT-qPCR assay; assay type: functional, cell-based
Method in brief: (§3)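 Stromal vascular cells from inguinal WAT of C57BL/6 mice, grown in DMEM/F12 + 10% FBS at 37 °C, 10% CO2. At confluence, induced 48 h with 5 μg/ml insulin, 1 μM dexamethasone, 0.5 mM isobutylmethylxanthine, then 6 days in 5 μg/ml insulin; fully differentiated day 8. Mature adipocytes exposed to inhibitor 24 h. Total RNA by Trizol, SYBR Green RT-qPCR; protein by western blot.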

[11] = tested on: Adipocyte; assay: Inhibition of lipogenesis in mouse adipocytes isolated stromal vascular cells assessed as decrease in ChREBP mRNA expression measured after 24 hrs by RT-qPCR assay; assay type: functional, cell-based; method in brief: as §3
[12] = tested on: Adipocyte; assay: Inhibition of lipogenesis in mouse adipocytes isolated stromal vascular cells assessed as decrease in PPARgamma protein expression measured after 24 hrs by western blot analysis; assay type: functional, cell-based
[13] = tested on: Adipocyte; assay: Inhibition of lipogenesis in mouse adipocytes isolated stromal vascular cells assessed as decrease in C/EBPalpha protein expression measured after 24 hrs by western blot analysis; assay type: functional, cell-based
[14] = tested on: Hepatocyte; assay: Inhibition of glucogenesis in mouse primary hepatocytes stimulated with 100 uM 8-Br-cAMP assessed as decrease in glucose production at 3 uM measured after 24 hrs; assay type: functional, cell-based
Method in brief: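 Two-step-perfusion primary mouse hepatocytes pretreated 16 h with 100 nM dexamethasone. Then incubated 24 h in glucose-free DMEM with 1 mM pyruvate, 10 mM lactate, 0.25% BSA, 100 μM 8-Br-cAMP and 3 μM test agent. Medium glucose measured colorimetrically. Mean ± SEM, three independent experiments.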

[15] = tested on: Hepatocyte; assay: Inhibition of glucogenesis in mouse primary hepatocytes stimulated with 100 uM 8-Br-cAMP assessed as decrease in glucose production at 3 uM in combination with 2 mM metformin; assay type: functional, cell-based
Method in brief: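 Primary mouse hepatocytes pretreated with 100 nM dexamethasone for 16 h. Glucose production then measured in glucose-free DMEM with 1 mM pyruvate, 10 mM lactate and 0.25% BSA, in the presence of 100 μM 8-Br-cAMP, with 3 μM compound plus 2 mM metformin. Medium glucose assayed colorimetrically. Three independent experiments.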

[16] = tested on: Hepatocyte; assay: Inhibition of glucogenesis in mouse primary hepatocytes stimulated with 100 uM 8-Br-cAMP assessed as effect on pAMPK protein expression at 3 uM measured after 1 hr by western blot analysis; assay type: functional, cell-based
Method in brief: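 Primary hepatocytes from C57BL/6 mice, isolated by two-step perfusion, were co-treated with 3 μM A-485 and 100 μM 8-Br-cAMP for 1 h. Phospho-CREB, phospho-AMPK and phospho-TORC2 were detected by western blot of cell lysates. Three independent experiments; mean ± SEM.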

[17] = species on record: Mus musculus; assay: Inhibition of glucogenesis in mouse assessed as decrease in hepatic C/EBPalpha protein expression measured by western blot analysis; assay type: functional, organism-based
Method in brief: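 Livers from vehicle- or treated mice (ip 20 mg·kg−1·day−1 for 7 days) homogenized in lysis buffer; FOXO1 and C/EBPα analysed by western blot.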

[18] = biological target: CREB-binding protein/Histone acetyltransferase p300 (Homo sapiens) (UniProt Q09472+Q92793); assay: Inhibition of CBP/p300 in mouse primary hepatocytes stimulated with 100 uM 8-Br-cAMP assessed as decrease in FOXO1 abundance in cytoplasm at 3 uM; assay type: cell-based; conditions: Primary hepatocyte
Sequence of CREB-binding protein/Histone acetyltransferase p300 (Homo sapiens) (Q09472 whole entry, looked up): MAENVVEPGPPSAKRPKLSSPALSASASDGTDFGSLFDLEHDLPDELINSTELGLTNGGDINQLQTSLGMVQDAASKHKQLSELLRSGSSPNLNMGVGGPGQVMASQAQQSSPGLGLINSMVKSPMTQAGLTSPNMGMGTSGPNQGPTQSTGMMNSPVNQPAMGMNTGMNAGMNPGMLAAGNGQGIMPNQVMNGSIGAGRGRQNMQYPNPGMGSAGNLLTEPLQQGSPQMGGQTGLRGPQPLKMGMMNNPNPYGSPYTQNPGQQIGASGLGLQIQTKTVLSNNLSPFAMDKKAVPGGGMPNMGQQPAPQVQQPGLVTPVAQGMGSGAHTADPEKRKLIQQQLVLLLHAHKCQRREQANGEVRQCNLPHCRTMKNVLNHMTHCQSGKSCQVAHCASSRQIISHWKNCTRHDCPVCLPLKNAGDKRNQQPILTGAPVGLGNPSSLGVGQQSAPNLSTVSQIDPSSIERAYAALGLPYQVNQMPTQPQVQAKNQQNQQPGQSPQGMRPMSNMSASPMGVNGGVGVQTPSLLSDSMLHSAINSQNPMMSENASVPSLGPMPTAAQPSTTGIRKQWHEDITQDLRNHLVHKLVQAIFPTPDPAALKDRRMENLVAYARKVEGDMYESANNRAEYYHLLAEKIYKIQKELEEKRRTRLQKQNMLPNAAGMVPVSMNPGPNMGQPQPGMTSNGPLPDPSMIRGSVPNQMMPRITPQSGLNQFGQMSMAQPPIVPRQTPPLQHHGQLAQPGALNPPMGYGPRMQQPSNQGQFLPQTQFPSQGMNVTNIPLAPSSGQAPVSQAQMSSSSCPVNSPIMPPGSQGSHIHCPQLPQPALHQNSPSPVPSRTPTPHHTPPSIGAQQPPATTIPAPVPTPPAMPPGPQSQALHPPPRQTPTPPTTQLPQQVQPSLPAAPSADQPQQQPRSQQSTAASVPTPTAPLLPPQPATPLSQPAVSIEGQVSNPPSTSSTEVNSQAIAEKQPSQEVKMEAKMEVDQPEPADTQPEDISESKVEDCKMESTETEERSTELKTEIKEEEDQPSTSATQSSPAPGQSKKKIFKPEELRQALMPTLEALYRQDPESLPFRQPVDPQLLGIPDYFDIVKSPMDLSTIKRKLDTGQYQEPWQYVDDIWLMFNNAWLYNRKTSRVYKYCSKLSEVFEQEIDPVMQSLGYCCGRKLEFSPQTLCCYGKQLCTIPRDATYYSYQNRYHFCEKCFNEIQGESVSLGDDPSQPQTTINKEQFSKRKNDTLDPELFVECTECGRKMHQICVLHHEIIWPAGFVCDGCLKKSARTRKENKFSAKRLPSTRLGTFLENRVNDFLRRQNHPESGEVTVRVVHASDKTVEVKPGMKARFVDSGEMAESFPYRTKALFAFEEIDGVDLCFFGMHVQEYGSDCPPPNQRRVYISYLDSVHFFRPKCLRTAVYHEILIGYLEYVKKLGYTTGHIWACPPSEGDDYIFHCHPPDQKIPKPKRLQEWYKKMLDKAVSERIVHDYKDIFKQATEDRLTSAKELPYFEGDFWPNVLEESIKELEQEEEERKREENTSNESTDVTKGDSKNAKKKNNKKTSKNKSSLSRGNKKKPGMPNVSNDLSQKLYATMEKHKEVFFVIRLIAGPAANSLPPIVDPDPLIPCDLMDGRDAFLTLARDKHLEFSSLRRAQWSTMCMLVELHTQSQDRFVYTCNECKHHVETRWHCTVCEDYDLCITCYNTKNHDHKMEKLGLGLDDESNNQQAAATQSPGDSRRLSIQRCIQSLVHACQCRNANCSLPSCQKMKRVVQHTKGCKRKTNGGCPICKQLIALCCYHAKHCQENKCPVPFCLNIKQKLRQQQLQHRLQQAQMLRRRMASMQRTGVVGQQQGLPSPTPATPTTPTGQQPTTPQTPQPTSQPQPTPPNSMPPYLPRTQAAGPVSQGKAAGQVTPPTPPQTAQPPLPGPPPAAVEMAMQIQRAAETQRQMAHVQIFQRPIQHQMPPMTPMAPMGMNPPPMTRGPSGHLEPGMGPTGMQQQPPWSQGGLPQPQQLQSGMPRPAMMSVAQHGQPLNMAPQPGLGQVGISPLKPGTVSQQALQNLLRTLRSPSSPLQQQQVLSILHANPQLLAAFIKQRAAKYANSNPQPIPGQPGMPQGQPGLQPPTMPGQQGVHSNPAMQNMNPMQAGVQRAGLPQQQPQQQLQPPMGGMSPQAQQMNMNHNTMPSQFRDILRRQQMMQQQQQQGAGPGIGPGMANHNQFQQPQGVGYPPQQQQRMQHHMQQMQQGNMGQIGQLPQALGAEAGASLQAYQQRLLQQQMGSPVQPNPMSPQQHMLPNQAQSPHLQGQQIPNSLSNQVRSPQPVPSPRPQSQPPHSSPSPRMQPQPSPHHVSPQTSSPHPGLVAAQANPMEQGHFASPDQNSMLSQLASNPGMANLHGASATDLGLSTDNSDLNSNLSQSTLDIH
Sequence of CREB-binding protein/Histone acetyltransferase p300 (Homo sapiens) (Q92793 whole entry, looked up): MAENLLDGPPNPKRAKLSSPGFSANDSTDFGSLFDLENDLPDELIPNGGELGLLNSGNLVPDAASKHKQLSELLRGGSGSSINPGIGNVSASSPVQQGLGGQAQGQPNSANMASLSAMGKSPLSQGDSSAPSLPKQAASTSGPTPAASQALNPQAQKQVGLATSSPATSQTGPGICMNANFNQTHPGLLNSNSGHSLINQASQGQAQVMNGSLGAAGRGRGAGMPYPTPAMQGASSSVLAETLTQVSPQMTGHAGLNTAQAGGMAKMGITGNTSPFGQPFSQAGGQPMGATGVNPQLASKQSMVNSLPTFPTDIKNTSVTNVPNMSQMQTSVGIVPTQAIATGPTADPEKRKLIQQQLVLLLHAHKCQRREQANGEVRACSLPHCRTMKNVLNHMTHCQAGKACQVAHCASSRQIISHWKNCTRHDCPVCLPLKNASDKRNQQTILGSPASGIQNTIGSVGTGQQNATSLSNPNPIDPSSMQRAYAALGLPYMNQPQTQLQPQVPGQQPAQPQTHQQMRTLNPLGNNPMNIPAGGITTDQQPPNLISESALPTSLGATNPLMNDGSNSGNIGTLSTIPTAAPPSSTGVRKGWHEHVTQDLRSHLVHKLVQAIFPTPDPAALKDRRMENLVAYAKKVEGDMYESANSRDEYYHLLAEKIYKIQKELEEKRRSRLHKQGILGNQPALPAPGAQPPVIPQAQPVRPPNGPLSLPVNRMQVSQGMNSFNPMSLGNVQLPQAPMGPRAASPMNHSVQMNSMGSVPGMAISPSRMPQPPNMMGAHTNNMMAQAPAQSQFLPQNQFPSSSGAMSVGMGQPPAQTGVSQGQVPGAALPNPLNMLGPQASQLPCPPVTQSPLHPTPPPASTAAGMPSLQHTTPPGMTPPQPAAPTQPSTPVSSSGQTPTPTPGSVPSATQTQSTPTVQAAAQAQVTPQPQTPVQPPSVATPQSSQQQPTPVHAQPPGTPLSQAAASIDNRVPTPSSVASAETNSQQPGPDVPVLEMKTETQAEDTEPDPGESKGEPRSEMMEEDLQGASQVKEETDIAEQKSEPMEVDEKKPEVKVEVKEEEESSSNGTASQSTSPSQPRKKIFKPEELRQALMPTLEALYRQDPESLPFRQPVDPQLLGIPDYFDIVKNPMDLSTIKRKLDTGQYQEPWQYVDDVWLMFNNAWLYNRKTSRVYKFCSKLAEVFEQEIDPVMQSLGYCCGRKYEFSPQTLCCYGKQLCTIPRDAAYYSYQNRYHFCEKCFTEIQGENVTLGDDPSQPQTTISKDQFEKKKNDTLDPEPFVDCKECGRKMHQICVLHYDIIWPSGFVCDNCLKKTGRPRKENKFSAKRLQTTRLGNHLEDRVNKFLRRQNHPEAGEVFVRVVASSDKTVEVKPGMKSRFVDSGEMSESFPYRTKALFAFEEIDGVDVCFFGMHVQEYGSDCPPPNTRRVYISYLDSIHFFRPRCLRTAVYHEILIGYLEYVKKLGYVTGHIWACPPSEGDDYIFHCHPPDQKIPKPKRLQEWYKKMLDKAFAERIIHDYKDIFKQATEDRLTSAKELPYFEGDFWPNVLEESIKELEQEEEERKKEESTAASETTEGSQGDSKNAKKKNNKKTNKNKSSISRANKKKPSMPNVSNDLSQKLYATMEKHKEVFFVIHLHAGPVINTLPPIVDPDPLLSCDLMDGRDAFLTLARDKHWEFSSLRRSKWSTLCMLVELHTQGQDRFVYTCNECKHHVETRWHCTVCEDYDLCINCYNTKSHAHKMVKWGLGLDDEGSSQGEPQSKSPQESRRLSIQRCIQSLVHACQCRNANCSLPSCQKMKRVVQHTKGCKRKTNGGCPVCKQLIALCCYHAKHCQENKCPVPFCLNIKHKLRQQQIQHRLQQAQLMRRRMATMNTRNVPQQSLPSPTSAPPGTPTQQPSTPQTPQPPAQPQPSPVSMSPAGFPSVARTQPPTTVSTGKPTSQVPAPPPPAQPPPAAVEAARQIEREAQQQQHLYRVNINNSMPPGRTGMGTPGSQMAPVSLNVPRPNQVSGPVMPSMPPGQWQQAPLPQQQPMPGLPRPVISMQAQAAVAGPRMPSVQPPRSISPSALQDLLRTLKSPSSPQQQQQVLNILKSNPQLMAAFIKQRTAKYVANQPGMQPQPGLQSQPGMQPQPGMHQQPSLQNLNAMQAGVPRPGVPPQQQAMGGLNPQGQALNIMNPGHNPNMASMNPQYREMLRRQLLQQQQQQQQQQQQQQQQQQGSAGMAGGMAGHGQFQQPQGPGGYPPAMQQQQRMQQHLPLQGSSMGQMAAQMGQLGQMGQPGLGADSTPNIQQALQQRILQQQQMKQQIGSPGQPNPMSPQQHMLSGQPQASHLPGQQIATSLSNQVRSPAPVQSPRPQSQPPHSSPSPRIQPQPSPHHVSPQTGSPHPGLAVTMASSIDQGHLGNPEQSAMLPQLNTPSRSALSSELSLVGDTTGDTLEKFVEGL
Method in brief: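 Primary mouse hepatocytes treated with 3 μM compound and 100 μM 8-Br-cAMP. Nuclear and cytoplasmic fractions separated with a commercial kit; FOXO1 detected by western blot.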

inhibition [18]: Active
SMILES: CNC(=O)Nc1ccc2c(c1)CCS21OC(=O)N(CC(=O)N(Cc2ccc(F)cc2)[C@@H](C)C(F)(F)F)C1=O (stereo partly drawn)
Activity [1]: Active
Activity [2]: Active
Activity [3]: Active
Activity [4]: Active
inhibition [5]: Active
inhibition [6]: Active
inhibition [7]: Active
inhibition [8]: Active
inhibition [9]: Active
inhibition [10]: Active
inhibition [11]: Active
inhibition [12]: Active
inhibition [13]: Active
inhibition [14]: Active
inhibition [15]: Active
inhibition [16]: inactive
inhibition [17]: Active
